Results pooled from the literature.
Protocols differ between the studies behind these lines. ≈ marks a conversion by molar mass, not a printed value.

| Structure (SMILES) | target or system | read-out | technique | strain | time | endpoint | result |
| --- | --- | --- | --- | --- | --- | --- | --- |
| N.N.[Cl][Pt][Cl] | CCD 19Lu | cell growth or viability | MTT | – | 72 h | IC50 | 56.1 µM |
| O=C(CCc1ccccc1)Nc1ncccn1 | Candida albicans | microbial growth | – | – | 48 h | MIC80 | > 100 µM |
| O=c1ccc2nc3ccc(OCc4ccc([N+](=O)[O-])o4)cc3oc-2c1 | Enterococcus faecium | microbial growth | – | – | 24 h | MIC | > 32 µg/mL |
| Cc1cnc(NC(=O)/C=C/c2cccs2)nc1 | Candida albicans | microbial growth | – | – | 48 h | MIC80 | 25 µM (≈ 6.13 µg/mL) |
| OC(Cn1cncn1)(Cn1cncn1)c1ccc(F)cc1F | Candida albicans | microbial killing | broth dilution | SP3903 | 48 h | MFC | > 64 µM |
| O=c1ccc2nc3ccc(O)cc3oc-2c1 | Enterococcus faecium | microbial growth | – | – | 24 h | MIC | > 32 µg/mL |
| CC(=O)N1CCN(c2ccc(OCC3COC(Cn4ccnc4)(c4ccc(Cl)cc4Cl)O3)cc2)CC1 (centres unmarked) | Candida albicans | microbial killing | broth dilution | 58288 | 48 h | MFC | > 64 µM |
| OC(Cn1cncn1)(Cn1cncn1)c1ccc(F)cc1F | Candida albicans | microbial growth | broth dilution | ATCC60193 | – | MIC | 2 µg/mL (≈ 6.53 µM) |
